Reference: ChEMBL document CHEMBL1145287, “Docking and 3-D QSAR studies on indolyl aryl sulfones. Binding mode exploration at the HIV-1 reverse transcriptase non-nucleoside binding site and design of highly active N-(2-hydroxyethyl)carboxamide and N-(2-hydroxyethyl)carbohydrazide derivatives” (J Med Chem, 2005)

Legend:
Conditions in all cases: Homo sapiens
[1] = tested on: MT4; assay: Protection of infected MT-4 cells from wtIIIB-HIV-1-induced cytopathogenicity; format: functional, cell-based
In short: (§1)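 MT-4 cells (1 × 10⁴/well, RPMI 1640 with 10% FCS, 37 °C, 5% CO₂) were infected with HIV-1 IIIB (H9/IIIB supernatant) at an inoculum causing complete cytopathicity by day 4, across graded compound concentrations. Viability was read by MTT, with cytotoxicity run in parallel on mock-infected cells. Concentration giving 50% protection reported as the mean of three experiments.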

[2] = tested on: MT4; assay: (§2) Concentration required for 50% protection of infected MT-4 cells from wtIIIB-HIV-1-induced cytopathogenicity was determined by the MTT method; format: functional, cell-based; in short: as §1
[3] = tested on: MT4; assay: Compound concentration required to achieve 50% protection of infected MT-4 cells from K103N-Y181C strain was determined by the MTT method; format: functional, cell-based
In short: (§3)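 MT-4 cells (1 × 10⁴/well, RPMI 1640 + 10% FCS) exposed to serial compound dilutions (200 mM DMSO stock diluted in medium), infected with enough virus to give full cytopathicity by day 4; wt IIIB from H9/IIIB supernatant, Y181C and K103N–Y181C from NNRTI-selected passages.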

[4] = tested on: C8166; assay: Compound concentration required to reduce the amount of p24 by 90% in wtIIIBinfected C8166 cells; format: functional
In short: (§4)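 Acute infection of C8166 cells (1 × 10⁴/well, RPMI 1640 with 10% FCS, 37 °C, 5% CO₂) by HIV-1 IIIB from persistently infected H9/IIIB supernatant, with a virus inoculum sized to cause complete cytopathicity at day 4, in the presence of serially diluted compound (DMSO stock diluted in medium). p24 antigen was measured by immunoenzymatic kit. Concentration giving 90% reduction of p24 reported.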

[5] = tested on: MT4; assay: Concentration required to achieve 50% protection of infected MT-4 cells from Y181C-HIV-1 strain; format: functional, cell-based; in short: as §3
[6] = tested on: MT4; assay: Compound concentration required to achieve 50% protection of infected MT-4 cells from Y181C strain was determined by the MTT method; format: functional, cell-based; in short: as §3
[7] = tested on: C8166; assay: Compound concentration required to reduce the amount of p24 by 90% in C8166 cells infected with an efavirenz-resistant strain EFVR carrying mutations K103R, V179D, and P225H; format: functional
In short: (§5)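 C8166 cells (1 × 10⁴/well) with serial compound dilutions (200 mM DMSO stock diluted in medium), infected with K103R/V179D/P225H virus selected from IIIB by passage in C8166 cells with efavirenz up to 2 μM (stock 3.0 × 10⁵ CCID₅₀/mL); 37 °C incubation; p24 measured by immunoenzymatic kit; value = concentration giving 90% p24 reduction.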

[8] = tested on: MT4; assay: as §2; format: functional, cell-based; in short: as §3; remark: listed apart in the source
[9] = tested on: C8166; assay: Concentration required to reduce the amount of p24 by 90% in wtIIIB-HIV-1-infected C8166 cells; format: functional; in short: as §4
[10] = tested on: C8166; assay: Concentration required to reduce the amount of p24 by 90% in C8166 cells infected with an efavirenz-resistant strain EFVR; format: functional; in short: as §5
[11] = tested on: MT4; assay: Concentration required to achieve 50% protection of infected MT-4 cells from K103N-Y181C; format: functional, cell-based; in short: as §3

Structure (SMILES)	EC50 [1]	further results
CC(C)(C)c1ccc(S(=O)(=O)c2c(C(N)=O)[nH]c3ccc(Cl)cc23)cc1	130 nM	
NC(=O)c1[nH]c2ccc(Cl)cc2c1S(=O)(=O)c1cc(Cl)ccc1N	40 nM	
CCOC(=O)C(=O)c1cc2cc(Cl)ccc2n1S(=O)(=O)c1ccc(C)cc1	> 200000 nM	
O=[N+]([O-])c1ccc(Cl)cc1S(=O)(=O)n1ccc2ccccc21		EC50 [2]: 3980 nM
O=C(NCCO)c1[nH]c2ccc(Cl)cc2c1Sc1ccccc1		EC50 [2]: 129 nM
CCOC(=O)c1[nH]c2ccc(Cl)cc2c1S(=O)(=O)c1ccccc1N	> 200000 nM	
Cc1cc(C)cc(S(=O)(=O)c2c(C(=O)NNCCO)[nH]c3ccc(Cl)cc23)c1	1 nM	EC50 [3]: 10000 nM; EC90 [4]: 6 nM; EC50 [5]: 30 nM; EC50 [6]: 30 nM; EC90 [7]: 200 nM; EC50 [8]: 1 nM; EC90 [9]: 6 nM; EC90 [10]: 200 nM; EC50 [2]: 1 nM; EC50 [11]: 10000 nM
CCOC(=O)C(=O)c1cc2cc(Cl)ccc2n1S(=O)(=O)c1ccccc1	> 200000 nM	
NC(=O)c1[nH]c2ccccc2c1S(=O)(=O)c1ccccc1	180 nM	
NNC(=O)C(=O)c1cc2ccccc2n1S(=O)(=O)c1ccccc1	> 200000 nM	
O=Cc1cc2ccccc2n1S(=O)(=O)c1ccccc1	> 150000 nM	
Nc1cc(Cl)ccc1S(=O)(=O)n1ccc2ccccc21		EC50 [2]: 74100 nM
NC(=O)c1[nH]c2ccccc2c1Sc1ccccc1	1400 nM	
NC(=O)c1c(C=O)n(S(=O)(=O)c2ccccc2)c2ccc(Cl)cc12	≥ 200000 nM	
NC(=O)c1[nH]c2ccc(Cl)cc2c1Sc1cc(Cl)ccc1N	1600 nM	
CCOC(=O)c1[nH]c2ccccc2c1Sc1cc(Cl)ccc1N	≥ 200000 nM	
NC(=O)C(=O)c1cc2cc(Cl)ccc2n1S(=O)(=O)c1ccccc1	66600 nM	
CC(C)OC(=O)c1c(C=O)n(S(=O)(=O)c2ccccc2)c2ccccc12	> 54000 nM	
Cc1cccc(S(=O)(=O)c2c(C(N)=O)[nH]c3ccc(Cl)cc23)c1	1 nM	
Cc1cc(C)cc(Sc2c(C(N)=O)[nH]c3ccc(Cl)cc23)c1	6 nM	
Cc1ccc(Sc2c(C(=O)NNCCO)[nH]c3ccc(Cl)cc23)c(C)c1		EC50 [2]: 2290 nM

Structure (SMILES)	EC50 [1]	further results
CC(C)c1ccc(S(=O)(=O)c2c(C(N)=O)[nH]c3ccc(Cl)cc23)cc1	80 nM	
CC(C)(C)c1ccc(Sc2c(C(N)=O)[nH]c3ccc(Cl)cc23)cc1	8000 nM	
CCOC(=O)C(=O)c1cc2ccccc2n1S(=O)(=O)c1cc(Cl)ccc1N	1800 nM	
Cc1ccc(S(=O)(=O)c2c(C(N)=O)[nH]c3ccc(Cl)cc23)c(C)c1	4 nM	
CCOC(=O)c1[nH]c2ccccc2c1S(=O)(=O)c1ccccc1	3700 nM	
CCOC(=O)C(=O)c1cc2ccccc2n1S(=O)(=O)c1ccccc1[N+](=O)[O-]	1800 nM	
NNC(=O)c1[nH]c2ccc(Cl)cc2c1Sc1ccccc1	550 nM	
NC(=O)c1[nH]c2ccc(Cl)cc2c1Sc1ccccc1	20 nM	
CCOC(=O)C(=O)c1cc2cc(Cl)ccc2n1S(=O)(=O)c1cc(Cl)ccc1N	8300 nM	
NNC(=O)c1[nH]c2ccc(Cl)cc2c1S(=O)(=O)c1ccccc1	10 nM	
NC(=O)c1[nH]c2ccc(Cl)cc2c1S(=O)(=O)c1ccc(F)cc1	14 nM	
CCOC(=O)c1c(C=O)n(S(=O)(=O)c2ccccc2)c2ccccc12	> 32000 nM	
CCOC(=O)C(=O)c1cc2ccccc2n1S(=O)(=O)c1ccc(Cl)cc1	> 100000 nM	
Cc1ccc(S(=O)(=O)c2c(C(N)=O)[nH]c3ccc(Cl)cc23)cc1	3 nM	
CCOC(=O)c1[nH]c2ccc(Cl)cc2c1Sc1ccccc1N	2300 nM	
Cc1ccccc1S(=O)(=O)c1c(C(N)=O)[nH]c2ccc(Cl)cc12	1 nM	
NC(=O)c1c(C=O)n(S(=O)(=O)c2ccccc2)c2ccccc12	> 32000 nM	
NC(=O)c1[nH]c2ccc(Cl)cc2c1Sc1ccc(Cl)cc1	3100 nM	
Cc1ccc(Sc2c(C(N)=O)[nH]c3ccc(Cl)cc23)cc1	> 450 nM	
Cc1ccc(Sc2c(C(=O)NN)[nH]c3ccc(Cl)cc23)cc1	1500 nM	
NC(=O)c1[nH]c2ccc(Cl)cc2c1Sc1ccc(F)cc1	1400 nM	

Structure (SMILES)	EC50 [1]	further results
CC(C)OC(=O)c1c(C=O)n(S(=O)(=O)c2ccccc2)c2ccc(Cl)cc12	> 200000 nM	
CC(C)c1ccc(Sc2c(C(N)=O)[nH]c3ccc(Cl)cc23)cc1	1900 nM	
O=Cc1cc2cc(Cl)ccc2n1S(=O)(=O)c1ccccc1	> 75000 nM	
CCOC(=O)C(=O)c1cc2cc(Cl)ccc2n1S(=O)(=O)c1ccc(Cl)cc1	> 200000 nM	
O=[N+]([O-])c1cc(Cl)ccc1S(=O)(=O)n1ccc2ccccc21		EC50 [2]: 15800 nM
Cc1ccnc2c1NC(=O)c1cccnc1N2C1CC1 [NEVIRAPINE]		EC50 [3]: > 30000 nM; EC90 [4]: 120 nM; EC50 [5]: > 30000 nM; EC50 [6]: > 30000 nM; EC90 [7]: > 30000 nM; EC90 [9]: 120 nM; EC90 [10]: > 30000 nM; EC50 [11]: > 30000 nM
NC(=O)C(=O)c1cc2ccccc2n1S(=O)(=O)c1ccccc1	15000 nM	
NC(=O)c1[nH]c2ccccc2c1Sc1cc(Cl)ccc1N	9000 nM	
O=C1Nc2ccc(Cl)cc2[C@@](C#CC2CC2)(C(F)(F)F)O1 [EFAVIRENZ]		EC50 [3]: 150 nM; EC90 [4]: 8 nM; EC90 [7]: 1800 nM; EC90 [9]: 8 nM; EC90 [10]: 1800 nM; EC50 [11]: 150 nM
Cc1ccc(S(=O)(=O)c2c(C(=O)NCCO)[nH]c3ccc(Cl)cc23)c(C)c1		EC50 [2]: 10 nM
NC(=O)c1[nH]c2ccccc2c1S(=O)(=O)c1cc(Cl)ccc1N	300 nM	
Cc1cc(C)cc(S(=O)(=O)c2c(C(=O)NN)[nH]c3ccc(Cl)cc23)c1	130 nM	
CCOC(=O)c1c(C=O)n(S(=O)(=O)c2ccccc2)c2ccc(Cl)cc12	> 42000 nM	
Cc1ccc(S(=O)(=O)c2c(C(=O)NN)[nH]c3ccc(Cl)cc23)cc1	50 nM	
NNC(=O)c1[nH]c2ccc(Cl)cc2c1Sc1cc(Cl)ccc1N	> 13000 nM	
Cc1cc(C)cc(S(=O)(=O)c2c(C(N)=O)[nH]c3ccc(Cl)cc23)c1	4 nM	
CCOC(=O)c1[nH]c2ccccc2c1Sc1ccccc1	1400 nM	
Cc1ccccc1Sc1c(C(N)=O)[nH]c2ccc(Cl)cc12	300 nM	
O=[N+]([O-])c1ccc(Cl)c(S(=O)(=O)n2ccc3ccccc32)c1		EC50 [2]: 6030 nM
NC(=O)c1[nH]c2ccc(Cl)cc2c1S(=O)(=O)c1c(Cl)cccc1Cl	100 nM	
NNC(=O)c1[nH]c2ccc(Cl)cc2c1Sc1ccc(F)cc1	5000 nM	

Structure (SMILES)	EC50 [1]	further results
NNC(=O)c1[nH]c2ccccc2c1S(=O)(=O)c1ccccc1	530 nM	
NNC(=O)c1[nH]c2ccc(Cl)cc2c1S(=O)(=O)c1ccc(F)cc1	320 nM	
Cc1cc(C)cc(S(=O)(=O)c2c(C(N)=O)[nH]c3ccc(Br)cc23)c1	2 nM	
NC(=O)c1[nH]c2ccc(Cl)cc2c1Sc1c(Cl)cccc1Cl	1200 nM	
Cc1cc(C)cc(S(=O)(=O)c2c(C(N)=O)[nH]c3ccc(C(C)O)cc23)c1 (stereo not drawn)	25 nM	
Cc1cc(C)cc(S(=O)(=O)c2c(C(=O)NCCO)[nH]c3ccc(Cl)cc23)c1	1 nM	EC50 [3]: 500 nM; EC90 [4]: 5 nM; EC50 [5]: 10 nM; EC50 [6]: 10 nM; EC90 [7]: 100 nM; EC50 [8]: 1 nM; EC90 [9]: 5 nM; EC90 [10]: 100 nM; EC50 [2]: 1 nM; EC50 [11]: 500 nM
NC(=O)c1[nH]c2ccc(Cl)cc2c1S(=O)(=O)c1ccccc1 [L-737126]	1 nM	EC50 [5]: 20 nM; EC90 [9]: 0.7 nM; EC90 [10]: 900 nM; EC50 [11]: 8000 nM
CCOC(=O)C(=O)c1cc2ccccc2n1S(=O)(=O)c1cc(Cl)ccc1[N+](=O)[O-]	> 100000 nM	
NC(=O)c1[nH]c2ccc(Cl)cc2c1S(=O)(=O)c1ccc(Cl)cc1	11 nM	
NNC(=O)c1[nH]c2ccc(Cl)cc2c1Sc1ccc(Cl)cc1	10000 nM	
CCOC(=O)C(=O)c1cc2cc(Cl)ccc2n1S(=O)(=O)c1cc(Cl)ccc1[N+](=O)[O-]	> 31000 nM	
CCOC(=O)c1[nH]c2ccccc2c1S(=O)(=O)c1cc(Cl)ccc1N	2500 nM	
CCOC(=O)c1[nH]c2ccc(Cl)cc2c1Sc1cc(Cl)ccc1N	2500 nM	
NNC(=O)c1[nH]c2ccc(Cl)cc2c1S(=O)(=O)c1cc(Cl)ccc1N	300 nM	
CCOC(=O)c1[nH]c2ccc(Cl)cc2c1S(=O)(=O)c1cc(Cl)ccc1N	1900 nM	
NNC(=O)c1[nH]c2ccc(Cl)cc2c1S(=O)(=O)c1ccc(Cl)cc1	190 nM	
Cc1cccc(S(=O)(=O)c2c(C(=O)NNCCO)[nH]c3ccc(Cl)cc23)c1		EC50 [2]: 10 nM
CCOC(=O)c1[nH]c2ccccc2c1Sc1ccccc1N	> 200000 nM	
CC(=O)c1ccc2[nH]c(C(N)=O)c(S(=O)(=O)c3cc(C)cc(C)c3)c2c1	15 nM	
